PMC2882528 (Molecular pharmaceutics, 2010)

Key:
Type in all cases: cell-based, rat
CHOP = experiment: Western blot analysis of CHOP; conditions: IEC-6 cells, 4 h; for Effect of antioxidant on ritonavir-induced CHOP expression: ritonavir 15 µM
IEC-6 cells = experiment: Measurement of intracellular ROS; conditions: ritonavir 15 µM, VC 15 µg/ml, EL 20 µg/ml, OA 10 µg/ml, 4 h
Summary of the method: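 IEC-6 rat intestinal epithelial cells (passages 15-20; DMEM, 10% FBS, 0.1 U/mL insulin, penicillin/streptomycin, 37 °C, 5% CO2) in 12-well plates are exposed for 4 h to test compound with or without antioxidant, all in DMSO. One fraction is used for protein. The other is lysed in 0.1 N NaOH/50% methanol and centrifuged, and fluorescence is read at ex 485/em 520 nm. Results are mean ± SD of 3 independent experiments.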

[1] = tested on: IEC-6 stable cell line expressing SEAP; experiment: SEAP enzyme activity assay; conditions: ritonavir 15 µM; VC 15 µg/ml, VE 20 µg/ml, EL 20 µg/ml, OA 10 µg/ml; 24 h
Summary of the method: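 An IEC-6 line stably transfected with pSEAP reporter plasmid is treated for 24 h with test compound (15 µM) alone or with individual antioxidant. DMSO is the vehicle control and thapsigargin 100 nM is the ER-stress reference. Secreted alkaline phosphatase activity is expressed as percent of vehicle control. Results are mean ± SD of 3 independent experiments.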

| Compound | Effect of antioxidant on ritonavir-induced CHOP expression (CHOP) | Effect of antioxidant on ritonavir-induced ROS production (IEC-6 cells) | Effect of antioxidant on ritonavir-induced inhibition of SEAP activity [1] | CHOP expression (CHOP; 15 µM) |
| --- | --- | --- | --- | --- |
| CCCCCCCC/C=C\CCCCCCCC(=O)O [oleic acid] | significantly reduced | able to reduce | significantly inhibited | – |
| O=C1O[C@H]([C@@H](O)CO)C(O)=C1O [vitamin C] | significantly reduced | able to reduce | significantly inhibited | – |
| CCCCC/C=C\C/C=C\CCCCCCCC(=O)OCC [ethyl linoleate] | significantly reduced | able to reduce | significantly inhibited | – |
| vitamin E | less effect | – | significantly inhibited | – |
| CC(C)c1nc(CN(C)C(=O)N[C@H](C(=O)N[C@@H](Cc2ccccc2)C[C@H](O)[C@H](Cc2ccccc2)NC(=O)OCc2cncs2)C(C)C)cs1 [ritonavir, reference compound] | – | – | – | significantly induced |
